Source: PubChem BioAssay
IMP-1 inh: IMP-1 metallo-beta-lactamase inhibitors, primary screen, biochemical, epi-absorbance readout, Pseudomonas aeruginosa enzyme; purified IMP-1, nitrocefin hydrolysis, epi-absorbance fluorescence; metallo-beta-lactamase IMP-1 (Pseudomonas aeruginosa); inhibition, % at 5.6 µM; 290,000 tested, 0.45% active;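 active = inhibition above the mean plus 3 SD of all compounds in the same screening run, cut at about 4.5% in these data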;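 note: 0% = IMP-1 with DMSO and 100% = DMSO wells lacking enzyme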
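System: purified IMP-1; amount: IMP-1 0.2 nM before substrate addition; compound: single dose, 5.6 µM; times: 25 °C, 15 min preincubation, 25 min reaction; signal: Epi-absorbance via hydrolysed-nitrocefin quenching of white-plate fluorescence, 480/530 nm, EDTA stop; benchmarks: DMSO with and without IMP-1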
VIM-2 inh: VIM-2 metallo-beta-lactamase inhibitors, primary screen, biochemical, epi-absorbance readout, Pseudomonas aeruginosa enzyme; purified VIM-2, nitrocefin hydrolysis, epi-absorbance fluorescence; inhibition, % at 5.6 µM; 290,000 tested, 0.89% active;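 active = inhibition above the mean of all tested compounds plus 3 SD, cutoff set per screening run, cut at about 7.5% in these data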;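 note: red hydrolysis product quenches plate fluorescence so inhibitors raise well fluorescence; 0% = enzyme with DMSO and 100% = DMSO without enzyme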
core dimer inh: inhibitors of HCV core protein dimerization, primary screen, biochemical, TR-FRET, high-throughput. TR-FRET GST/Flag-core106 dimerization, 1536-well. inhibition, % at 5 µM. 300,000 tested, 0.33% active;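 active = inhibition above the mean of all tested compounds plus 3 SD, set per screening campaign, cut at about 45% in these data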
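assay system = GST-tagged and Flag-tagged HCV core protein residues 1-106 | controls = unlabelled core106 and no-GST-core106 wells | incubation = compound-protein-antibody incubation 4 h at 22.5 °C | probe or stimulus = Eu donor and XL665 acceptor anti-tag antibodies | read-out = % inhibition based on acceptor/donor emission ratio | signal = TR-FRET 671 and 617 nm emission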
NadD block: inhibitors of S. aureus NadD, primary screen, biochemical, colorimetric, uHTS | 360,000 tested, 0.78% active | inhibition, % at 20 µM | purified NadD enzyme, colorimetric absorbance read-out | Nicotinate-nucleotide adenylyltransferase NadD (Staphylococcus aureus N315); in the data active = inhibition above about 26%
NadD conf: inhibitors of S. aureus NadD, confirmation, biochemical, colorimetric, single concentration; shares compounds with NadD block; purified S. aureus NadD, colorimetric enzyme assay; inhibition, % at 20 µM; 2,000 tested, 13% active; in the data active = inhibition mostly above about 42%, no sharp cut-off; inactive = mostly below about 42%
An asterisk follows results filed as active; nt = not tested or not shown. Only some compounds are listed: those with a hit (about 1.9% of all), similar ones and a draw of the others.

SMILES | IMP-1 inh | VIM-2 inh | core dimer inh | NadD block | NadD conf
Cc1cccc(NC(=O)c2nc[nH]c2C(=O)NCCCCCCNC(=O)c2[nH]cnc2C(=O)Nc2cccc(C)c2)c1 | nt | nt | nt | 36.8* | 4.0
COCCn1c(=NC(=O)c2ccc(S(=O)(=O)N3CCc4ccccc4C3)cc2)sc2cc(S(N)(=O)=O)ccc21 | -3.3 | -2.5 | 28.4 | 70.8* | 36.1
COc1cccc(-c2cnc(C(O)c3ccc(F)c(C)c3)[nH]2)c1 (stereo not drawn) | nt | nt | nt | -2.0 | nt
COc1ccc(OC)c(S(=O)(=O)Nc2cccc(-c3ccc(N4CCCCCC4)nn3)c2)c1 | -0.9 | 0.5 | 32.8 | 35.7* | 29.8
O=C(CCN1C(=O)/C(=C/C=C/c2ccccc2)SC1=S)Nc1cccnc1 | 4.2 | -0.2 | 28.7 | 17.8 | nt
COc1ccc(CCC(=O)Nc2ccc(S(=O)(=O)N3CCOCC3)cc2)cc1OC | nt | nt | nt | -0.2 | nt
Cc1ccc2oc(-c3cccc(NC(=S)NC(=O)/C=C/c4ccco4)c3)nc2c1 | -4.1 | -3.6 | 56.8* | 31.9* | -8.2
CN(CC(=O)NC(=O)NC1CCCCC1)CC(=O)Nc1ccc(Cl)cc1 | nt | nt | nt | 2.0 | nt
Cc1ccc(-c2ccc(/C=N\NC(=O)c3cc4c(ccc5ccccc54)o3)o2)cc1[N+](=O)[O-] | -3.0 | -3.4 | 20.8 | 44.5* | 10.3
Cc1cc(C)n2nc(SCC(=O)Nc3ccc(F)c(F)c3F)nc2n1 | nt | nt | nt | -2.6 | nt
CCc1ccc2c(c1)NC(=O)C2(C)Cc1ccccc1 (stereo not drawn) | nt | nt | nt | -2.0 | nt
N#CCn1cc(/C=N/NC(=O)c2cc3c(ccc4ccccc43)o2)c2ccccc21 | -2.0 | 0.7 | 22.9 | 31.2* | 23.8
CC(C)(C)c1ccc(Oc2cccc(C3CC(=O)C(C4NCCc5ccccc54)C(=O)C3n3cncn3)c2)cc1 (stereo not drawn) | -2.1 | -2.8 | 4.0 | 40.5* | 41.1
Cc1ccc(N=C2SC(C(=O)Nc3ccc(OC(F)(F)F)cc3)C(N)=C2C(=O)Nc2c(C)cc(C)cc2C)cc1 (stereo not drawn) | -1.9 | -2.8 | 18.5 | 32.6* | 38.0
COc1ccc(C(=O)Nn2c(SCc3cccc([N+](=O)[O-])c3)nc3ccccc3c2=O)cc1 | -0.6 | 2.2 | 35.4 | 27.8* | 39.8
CCc1cc2c(cc3c(=O)n(CC(=O)NCCCN4CCCCCC4)nc(CC)n32)s1 | -3.8 | 2.5 | -1.6 | 31.1* | -13.1
Cc1cc(C)n2nc(-c3ccsc3-n3c(C)ccc3C)cc2n1 | 1.9 | -5.5 | 23.6 | 38.7* | 13.5
Cc1cc(NCCN2CCOCC2)n2c(nc3ccccc32)c1C#N | -5.0 | 6.9 | -1.1 | 3.2 | nt
O=C(NC(Cc1c[nH]c2ccccc12)C(=O)N/N=C/c1cccc2ccccc12)c1cccs1 (stereo not drawn) | -2.0 | -1.5 | 19.7 | 37.2* | 25.2
CCN(CC)C(=O)c1oc2ccc(S(=O)(=O)N3CCCCCC3)cc2c1C | -4.0 | -2.1 | 2.7 | -6.6 | nt
O=C(CSc1nnc(CNC(=O)c2ccco2)o1)Nc1cccc(Cl)c1 | -2.5 | -0.2 | -2.0 | -1.4 | nt
Cc1cc(C(=O)N/N=C/c2cc(Br)cc(Br)c2OC(=O)c2cccc(F)c2)n[nH]1 | -1.9 | -2.8 | -1.1 | 31.9* | 12.6
Cc1ccc(-n2[nH]c(C)c(CCC#N)c2=O)cc1 | -2.0 | -4.7 | -12.6 | -0.6 | nt
CC1=C(C(=O)Nc2cc(C(=O)NCCCOC(C)C)ccc2C)SCCO1 | -1.5 | -1.2 | -0.3 | -3.6 | nt
COc1ccc(CCNC(=O)CCSCc2ccccc2F)cc1OC | -0.2 | 0.3 | -13.7 | -9.4 | nt
SMILES | IMP-1 inh | VIM-2 inh | core dimer inh | NadD block | NadD conf
Cc1c(N(C)S(=O)(=O)c2cccc(C(=O)NC(C)C)c2)c(=O)n(-c2ccccc2)n1C | 0.7 | 0.8 | -2.6 | -3.9 | nt
COc1ccc(NC(=O)CSc2ccc3c4c(cccc24)C(=O)c2ccccc2-3)cc1 | -1.4 | 0.4 | 10.2 | 32.8* | 1.6
O=C(O)C(Cc1ccccc1)N1C(=O)c2ccccc2C1=O (stereo not drawn) | -0.3 | -4.2 | -5.2 | 6.1 | nt
Cc1ccc(/C=C2\SC(=S)N(CC3CCCO3)C2=O)o1 (stereo not drawn) | 0.7 | -3.2 | -3.6 | 3.8 | nt
CCOC(=O)C(=O)Nc1nc(-c2ccc3c(c2)CCN3C(=O)C2CC2)c(C)s1 | -0.1 | 4.2 | -7.7 | 7.5 | nt
CCc1nc2c(OCCOc3ccc(F)cc3)cccn2c1N(C)C(=O)c1ccc(C)cc1 | nt | nt | nt | 3.4 | nt
NC(CSC(c1ccccc1)(c1ccccc1)c1ccc2c(c1)OCO2)C(=O)O (stereo not drawn) | nt | nt | nt | 31.2* | 32.9
CC(OC(=O)c1cc2ccccc2cc1O)C(=O)Nc1ccc(S(N)(=O)=O)cc1 (stereo not drawn) | -1.9 | -1.7 | 3.9 | -3.9 | nt
Cc1ccc2nc3c(cc(S(=O)(=O)c4ccccc4)c(=N)n3Cc3ccco3)c(=O)n2c1 | -1.9 | -1.0 | 13.4 | 30.6* | 22.2
O=C(NCCc1ccccc1)C(=O)NCC1OCCN1S(=O)(=O)c1cc(F)ccc1F (stereo not drawn) | 1.8 | -2.8 | 12.2 | -3.6 | nt
COc1cccc2cc(-c3csc(CCn4nc(C)cc4C)n3)c(=O)oc12 | -1.8 | 2.6 | 28.2 | 11.0 | nt
S=C(NNc1ccnc2cc(Cl)ccc12)Nc1ccc(Cl)cc1Cl | -3.4 | -3.0 | 0.0 | 29.6* | 6.0
N#CCC(=O)N1CC2(CC(c3cccc(NC(=O)COc4ccc(Cl)cc4)c3)=NO2)C[C@@H]1C(N)=O (stereo partly drawn) | nt | nt | 4.4 | 7.8 | nt
O=C(COc1ncnc2sccc12)Nc1ccc(F)cc1F | -1.2 | -4.0 | 3.0 | 30.1* | 8.9
C=CCN1C(=O)c2ccc(C(=O)NCCc3ccc(OC)c(OC)c3)cc2C1=O | -3.3 | -2.8 | -0.3 | -7.4 | nt
Cc1cccc(C)c1N1C(=O)[C@@H]2C(c3ccccc3Cl)=NO[C@@H]2C1=O | -2.6 | -2.5 | 1.5 | -5.8 | nt
Cc1sc(NC(=O)Cc2ccc3c(c2)OCO3)nc1-c1ccc2c(c1)CCN2C(=O)c1ccccc1F | -3.0 | -2.5 | 37.8 | 36.5* | 19.5
Cc1ccc(-c2cc(-c3ccc4c(c3)OCO4)c(C#N)c(N)n2)o1 | -0.6 | -5.3 | 11.1 | 39.3* | 32.7
COC(=O)C1Sc2[nH]c(=O)sc2C2c3ccccc3OC(=O)C12 (stereo not drawn) | 0.5 | -0.6 | 4.5 | 9.6 | nt
CC(C)c1ccc(NC(=O)Nc2cc3sccc3n2C)cc1 | 2.6 | -1.3 | 46.7* | 42.0* | 27.0
O=C(Cn1c2ccccc2c(=O)c2ccccc21)N/N=C/c1cc([N+](=O)[O-])ccc1N1CCCCC1 | -0.9 | -1.4 | 3.2 | 46.7* | 9.0
Cc1cc(-c2cc(-c3ccc(Cl)cc3)nc(N)c2C#N)co1 | -2.4 | -2.8 | 27.1 | 84.2* | 40.9
N#CC1=C(N)n2c(s/c(=C\c3cccs3)c2=O)=C(C#N)C1c1cccs1 (stereo not drawn) | -2.8 | 2.3 | 29.4 | 49.1* | 5.2
